# Experimental data reported in ChEMBL document CHEMBL1944531, “In silico assay for assessing phospholipidosis potential of small druglike molecules: training, validation, and refinement using several data sets” (J Med Chem, 2012).
# Test: Induction of phospholipidosis in bovine corneal fibroblasts assessed as lamellar inclusion bodies after 72 hrs by light microscopy
# Design: species or system Bos taurus, Cornea
# Settings: cattle, corneal fibroblast
row,Compound,Activity
1,CN(C(=O)C(C)(C)c1cc(C(F)(F)F)cc(C(F)(F)F)c1)c1cnc(NCCO)cc1-c1ccccc1Cl,Non-toxic
2,CCN(CCO)CCCCOc1ccc2c(-c3ccc(Br)cc3)nsc2c1,Toxic
3,CC(C)CC(N(C)C)C1(c2ccc(Cl)cc2)CCC1.Cl (centres undefined),Toxic
4,Cc1c(Cl)ccc2c1N1[C@H](CNC[C@H]1C)C2,Toxic
5,CC(OCC1CC1)c1ccc2c(n1)N1[C@@H](CNC[C@H]1C)C2 (some centres undefined),Toxic
6,COc1cc(F)c(C(OC)C(=O)NCc2ccc(C(=N)N)cc2)c(F)c1.Cl (centres undefined),Non-toxic
7,CCO[C@@H](C)c1ccc2c(n1)N1[C@@H](CNC[C@H]1C)C2.Cl,Non-toxic
8,COc1ccc(C2CCOCC2)c2sc(NC(=O)N(C)C3CCN(C)CC3)nc12,Toxic
9,CS(=O)(=O)O.Cc1cc(-c2cnccn2)nn1CCC(C)(C)NCC(=O)N1CCC[C@H]1C#N,Non-toxic
10,CC(C)COc1ccc(S(C)(=O)=O)cc1C(=O)N1Cc2cnc(C(F)(F)F)cc2C1,Non-toxic
11,COc1cc(-c2nc(N)c(CN)c(-c3ccc(Cl)cc3Cl)n2)cc(OC)c1OC,Toxic
12,CC(C)(CCn1cnc(-c2cccnc2)c1)NCC(=O)N1CCC[C@H]1C#N.CS(=O)(=O)O,Non-toxic
13,COc1ccc(S(=O)(=O)N(c2ccc(F)cc2)C2CCN([C@@H]3COCC[C@@]3(O)c3ccccc3)CC2)cc1,Non-toxic
14,Cc1cc(C#Cc2cn(-c3ccc(F)cc3)c(C)n2)ccn1,Non-toxic
15,CN1CCN([C@@H]2CCN(C(=O)c3cc(C(F)(F)F)cc(C(F)(F)F)c3)C[C@@H]2c2ccccc2)CC1,Toxic
16,Cc1cc(-c2cc(-c3ccccc3C)c(C(=O)NCc3cc(C(F)(F)F)cc(C(F)(F)F)c3)cn2)ccn1,Non-toxic
17,O=C(c1cc(C(F)(F)F)cc(C(F)(F)F)c1)N1CC[C@@H](N2CCOCC2)[C@@H](c2ccc(Cl)cc2)C1,Toxic
18,CN(CC[C@H]1CC[C@H](CN2CCCCC2)CC1)C(=O)Oc1ccc(C(F)(F)F)cc1,Toxic
19,C[C@@H]1CNC[C@H]2Cc3ccc(Cl)nc3N21,Non-toxic
20,Cc1ccc2c(n1)N1[C@@H](CNC[C@H]1C)C2,Non-toxic
21,C[C@H](C(N)=O)N1CCc2cc(OCc3cccc(F)c3)ccc2C1,Toxic
22,NCc1c(N)nc(-c2ccccc2)nc1-c1ccc(Cl)cc1Cl,Toxic
23,COc1cc2c(cc1OC)[C@@H]1C[C@H](N)[C@@H](N3C[C@@H](C)CC3=O)CN1CC2,Non-toxic
24,NCC[C@H](O)C(=O)N[C@@H]1C[C@H](N)[C@@H](O[C@H]2O[C@H](CN)[C@@H](O)[C@H](O)[C@H]2O)[C@H](O)[C@H]1O[C@H]1O[C@H](CO)[C@@H](O)[C@H](N)[C@H]1O [AMIKACIN],Non-toxic
25,CCCCc1oc2ccccc2c1C(=O)c1cc(I)c(OCCN(CC)CC)c(I)c1 [AMIODARONE],Toxic
26,O=C(N[C@H](CO)[C@H](O)c1ccc([N+](=O)[O-])cc1)C(Cl)Cl [CHLORAMPHENICOL],Non-toxic
27,CN1CCN(C(c2ccccc2)c2ccc(Cl)cc2)CC1 (centres undefined) [CHLORCYCLIZINE],Toxic
28,CCN(CC)CCCC(C)Nc1ccnc2cc(Cl)ccc12 (centres undefined) [CHLOROQUINE],Toxic

row,Compound,Activity
1,CC(C)(N)Cc1ccc(Cl)cc1 [CHLORPHENTERMINE],Toxic
2,CN(C)CCCN1c2ccccc2Sc2ccc(Cl)cc21 [CHLORPROMAZINE],Toxic
3,CN(C)CCCC1(c2ccc(F)cc2)OCc2cc(C#N)ccc21 (centres undefined) [CITALOPRAM],Toxic
4,CN(C)CCCN1c2ccccc2CCc2ccc(Cl)cc21 [CLOMIPRAMINE],Toxic
5,CN1CCN(C2=Nc3cc(Cl)ccc3Nc3ccccc32)CC1 [CLOZAPINE],Toxic
6,CN1CCN(C(c2ccccc2)c2ccccc2)CC1 [CYCLIZINE],Toxic
7,CN1C(=O)CN=C(c2ccccc2)c2cc(Cl)ccc21 [DIAZEPAM],Non-toxic
8,CC[C@H]1OC(=O)[C@H](C)[C@@H](O[C@H]2C[C@@](C)(OC)[C@@H](O)[C@H](C)O2)[C@H](C)[C@@H](O[C@@H]2O[C@H](C)C[C@H](N(C)C)[C@H]2O)[C@](C)(O)C[C@@H](C)C(=O)[C@H](C)[C@@H](O)[C@]1(C)O [ERYTHROMYCIN],Non-toxic
9,O=C(CCCN1CCC(O)(c2ccc(Cl)cc2)CC1)c1ccc(F)cc1 [HALOPERIDOL],Toxic
10,OCCOCCN1CCN(C(c2ccccc2)c2ccc(Cl)cc2)CC1 (centres undefined) [HYDROXYZINE],Toxic
11,CN(C)CCCN1c2ccccc2CCc2ccccc21 [IMIPRAMINE],Toxic
12,CN(C)CCCn1c2c(c3ccccc31)CCCCCC2 [IPRINDOLE],Toxic
13,CNCCCC12CCC(c3ccccc31)c1ccccc12 [MAPROTILINE],Toxic
14,Cc1cccc(CN2CCN(C(c3ccccc3)c3ccc(Cl)cc3)CC2)c1 (centres undefined) [MECLIZINE],Toxic
15,C1CCC(C(CC2CCCCN2)C2CCCCC2)CC1 (centres undefined) [PERHEXILINE],Toxic
16,CCC1(c2ccccc2)C(=O)NC(=O)NC1=O [PHENOBARBITAL],Non-toxic
17,CC(=O)Nc1ccc(N2CCN(CCCN(C)C)CC2)cc1 [PIPERAMIDE],Toxic
18,CN(C)CCCN1c2ccccc2Sc2ccccc21 [PROMAZINE],Toxic
19,CC(C)NCC(O)COc1cccc2ccccc12 (centres undefined) [PROPRANOLOL],Toxic
20,CCN(CC)CCCC(C)Nc1c2ccc(Cl)cc2nc2ccc(OC)cc12 (centres undefined) [QUINACRINE],Toxic
21,CS(=O)(=O)O.C[C@H](NCc1ccc(OCc2cccc(F)c2)cc1)C(N)=O [SAFINAMIDE MESYLATE],Toxic
22,[H]/N=C(/N)N[C@H]1[C@H](O)[C@@H](O)[C@H](O[C@@H]2O[C@@H](C)[C@](O)(C=O)[C@H]2O[C@@H]2O[C@@H](CO)[C@H](O)[C@@H](O)[C@@H]2NC)[C@@H](N/C(N)=N\[H])[C@@H]1O [STREPTOMYCIN],Non-toxic
23,CC/C(=C(\c1ccccc1)c1ccc(OCCN(C)C)cc1)c1ccccc1 [TAMOXIFEN],Toxic
24,CCN(CC)CCOc1ccc2c(c1)C(=O)c1cc(OCCN(CC)CC)ccc1-2 [TILORONE],Toxic
25,CCCC[C@@H]1CC(=O)[C@]2(O)O[C@@H]3[C@@H](NC)[C@@H](O)[C@@H](NC)[C@H](O)[C@H]3O[C@@H]2O1 [TROSPECTOMYCIN],Non-toxic
26,CCCC(CCC)C(=O)O [VALPROIC ACID],Non-toxic
27,GENTAMICIN,Non-toxic

# Test: Induction of phospholipidosis in bovine corneal fibroblasts assessed as lamellar inclusion bodies at 7.5 uM after 72 hrs by light microscopy
# Design: species or system Bos taurus, Cornea
# Settings: cattle, corneal fibroblast
# Procedure, shortened: (§1)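 Primary bovine corneal fibroblasts from collagenase-treated explants, passage 2–8, grown in DMEM/10% FCS/L-glutamine/antibiotics at 37 °C, 5% CO2. Confluent cells exposed 72 h to compound at 2.5, 5.0, 7.5, 10.0, 12.5, 15.0 or 20 μM (DMSO 1% where used). Controls: medium, 1% DMSO, imipramine 10 μM, in duplicate. Cells were fixed in 1% glutaraldehyde, stained overnight with 1% tannic acid, and black intracytoplasmic inclusions scored qualitatively by light microscopy.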
row,Compound,Activity
1,CC(OCC1CC1)c1ccc2c(n1)N1[C@@H](CNC[C@H]1C)C2 (some centres undefined),Toxic

# Test: Induction of phospholipidosis in bovine corneal fibroblasts assessed as lamellar inclusion bodies at 20 uM after 72 hrs by light microscopy
# Design: species or system Bos taurus, Cornea
# Settings: cattle, corneal fibroblast
# Procedure, shortened: as §1
row,Compound,Activity
1,Cc1c(Cl)ccc2c1N1[C@H](CNC[C@H]1C)C2,Toxic
2,CCO[C@@H](C)c1ccc2c(n1)N1[C@@H](CNC[C@H]1C)C2.Cl,Toxic

# Test: Induction of phospholipidosis in bovine corneal fibroblasts assessed as lamellar inclusion bodies at 2.5 to 20 uM after 72 hrs by light microscopy
# Design: species or system Bos taurus, Cornea
# Settings: cattle, corneal fibroblast
# Procedure, shortened: as §1
row,Compound,Activity
1,C[C@@H]1CNC[C@H]2Cc3ccc(Cl)nc3N21,Toxic
